According to PubChem BioAssay AID504383 (The Scripps Research Institute Molecular Screening Center, 2011):
Hit rate of the full screen: of about 2,500 compounds, about 1,200 (48%) were called active. The set was probably picked from earlier hits. This is one part of the list. A number with no mark means an inactive call.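 Rule for the calls: active = mean activation above the low control average plus 3 SD, as set in the primary screen (cut at about 12% in these data); inactive = the rest.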

These molecules were tested against Troponin I, cardiac muscle (Homo sapiens) + Troponin T, cardiac muscle (Homo sapiens) + Troponin C, slow skeletal and cardiac muscles (Homo sapiens) (UniProt P19429+P45379+P63316) (assay: cardiac RTF calcium sensitivity activators, confirmation, biochemical, IANBD-TnC fluorescence, triplicate (AID 504383;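 note: 0% = DMSO at 0.472 mM calcium and 100% = DMSO at 2.9 mM calcium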)). Settings: IANBD-labeled cardiac RTF, Ca2+ sensitivity fluorescence; at 7.2 µM; hits give high values; scaled from EC20 to saturating calcium; tested at EC20 calcium, 0.472 mM.
Outline: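 System: Labelled thin filament complex | Technique: Filament fluorescence intensity | Benchmarks: Low control EC20 calcium, high control EC100 calcium | Timing: 15 min at 25 °C | Compound dosing: One dose, 7.2 µM nominal | Probe or stimulus: Ca2+ 0.472 mM, EC20 level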

SMILES | activation
O=C(C1=C(O)C(=O)N(CCN2CCOCC2)C1c1ccc([N+](=O)[O-])cc1)c1cccs1 (centres undefined) | 188% (active)
CSCCC(NC(=O)c1ccc(Cl)cc1)C(=O)OCC(=O)c1ccc[nH]1 (centres undefined) | 9.46%
Cn1nnnc1SCCOc1ccc(C#N)cc1 | -1.4%
O=C1c2ccccc2-c2onc3ccc(NCc4ccco4)c1c23 | 1.47%
O=[n+]1c2c(n([O-])c3ccccc31)CCC2 | 29.4% (active)
CCOC(=O)c1[nH]cnc1C(=O)Nc1ccccn1 | 12.4% (active)
CC1(C)CC(=O)C2=C(C1)OC(N)=C(C#N)[C@@H]2c1ccccc1[N+](=O)[O-] | 22% (active)
Cc1ccc(C)c(S(=O)(=O)N2CCCC2CNC(=O)C(=O)NC2CC2)c1 (centres undefined) | 5.98%
O=C(COc1ccccc1)NC(=S)Nc1cccc(NC(=O)c2ccccc2Cl)c1 | 7.06%
COC(=O)CN(c1cc(OC)ccc1OC)S(=O)(=O)c1ccc(OC)c(OC)c1 | 14.6% (active)
COc1ccc(C2C(C#N)=C(N)N(c3cccnc3)C3=C2C(=O)CCC3)cc1Cn1cc([N+](=O)[O-])cn1 (centres undefined) | 18.5% (active)
Cc1cccc(/C=N/NC(=O)C(C)Nc2cccc3ccccc23)n1 (centres undefined) | 46.1% (active)
CSc1c(CC(=O)NCCO)n(C)c2ccccc12 | 23.2% (active)
CS(=O)(=O)N(CC(=O)O)Cc1cccc(CN(CC(=O)O)S(C)(=O)=O)c1 | 9.58%
Cc1ccc(NC(=O)C(OC(=O)c2ccc(F)cc2)c2ccccc2)cc1Cl (centres undefined) | 8.32%
CSCC(C)N1CCC(n2nccc2NC(=O)CCCc2ccccc2)CC1 (centres undefined) | 162% (active)
CC(C)CSC1=NSC2=NC(=O)/C(=C\c3coc4ccccc4c3=O)C(=N)N12 | 45.1% (active)
CCOc1cc(C#N)ccc1OCC(=O)N1CCc2ccccc2C1 | 12.3% (active)
COc1ccc(-c2c3c(=O)n(C)c(=O)n(C)c3cn2-c2cccc(OC)c2)cc1 | 1.1%
COc1ccc(CC(=O)N(C)Cc2cccc(F)c2)cc1S(=O)(=O)N1CCOCC1 | 12.3% (active)
O=C(NC(NC(=S)Nc1ccccc1C(=O)O)C(Cl)(Cl)Cl)c1ccco1 (centres undefined) | 5.56%
COc1cc(N2CCCC2)c(OC)cc1/C=C(/C#N)c1ccc(Br)cc1 | 12.2% (active)
COc1cccc(CN2CCNC(=O)C2CC(=O)N(C)Cc2cnccn2)c1OC (centres undefined) | 7.66%
CC(C)C[C@@H](CN=[N+]=[N-])N1CCN(C)CCC1=O | -0.6%

SMILES | activation
CCOC(=O)C1=C(C)N=c2s/c(=C/c3ccc(OCC(=O)O)cc3)c(=O)n2C1c1ccc(SC)cc1 (centres undefined) | 5.43%
COc1cc(N2CCCC2)c(OC)cc1/C=C1/NC(=S)NC1=O | 113% (active)
Cc1cc(C)c(/C=C2\C(=O)Nc3ccccc32)[nH]1 | 14.2% (active)
CN(/N=C/c1ccc(O)cc1O)c1ncc(C(F)(F)F)cc1Cl | 6.15%
COc1ccc(OC)c2[nH]c(=O)c(CCNS(=O)(=O)c3ccc(Cl)cc3)cc12 | 1.64%
CCN(CC)c1ccc(C=Nc2cc(C)ccc2C)c(O)c1 | 15.7% (active)
O=C(NC1CCCCC1)c1cc2nc3c(c(C(F)(F)F)n2n1)CCCC3 | 29.3% (active)
O=C(NCc1ccccc1)c1ccc(N2CCC3(CC2)CC(c2ccccc2)=NO3)c([N+](=O)[O-])c1 | 5.88%
COc1ccc(/C=C/c2nc3sc4c(c3c(=O)o2)CCC4)cc1 | 292% (active)
CC(=O)c1cccc(NC(=O)Cn2nc(-c3ccccc3Cl)ccc2=O)c1 | 11.2%
CC(=O)Nc1ccc(N=Cc2nc(-c3ccc(C)cc3)oc2O)cc1 | 33.1% (active)
CCCCCCNC(=O)C(C#N)c1nc2ccccc2nc1N1CCCC1 (centres undefined) | 5.18%
COc1cccc2c1C(=O)c1c(O)c3c(c(O)c1C2=O)C[C@@](O)(C(=O)CO)C[C@@H]3O[C@H]1C[C@H](N)[C@H](O)[C@H](C)O1 | 3.66%
COc1cccc2c1C(=O)c1c(O)c3c(c(O)c1C2=O)C[C@](O)(C(C)=O)C[C@H]3O[C@@H]1C[C@@H](N)[C@@H](O)[C@@H](C)O1 | 4.79%
CCOC(=O)c1cc2c(s1)-c1ccccc1CC2 | 0.58%
O=C(Cn1c(=O)c(=O)n(Cc2ccccc2)c2ccc(Cl)cc21)Nc1ccc(F)cc1F | 1.32%
COc1cc(C2C3CN(C)CC=C3C(C#N)=C(N)C2(C#N)C#N)ccc1OC(C)C (centres undefined) | 49.2% (active)
O=C(C1=NN[C@@H]2C(=O)N(c3ccccc3C(F)(F)F)C(=O)[C@H]12)c1ccc2ccccc2n1 | 60.7% (active)
CCN1C(=O)/C(=C/C=C2/CCCN2C)OC1=S | 12.9% (active)
Cc1nn(C)c(C(=O)N2CCc3ccccc32)c1Br | 66.9% (active)
CC(=O)c1ccc(C(=O)Nc2sc3c(c2C(N)=O)CCN(Cc2ccccc2)C3)cc1 | 2.38%
CN(C)/C=C1\C=C2C(=O)c3ccccc3N2C1=O | 87.3% (active)
CCSc1cc(N2CCCC2)nc(-c2ccc(Cl)cc2)n1 | 6.74%
Cc1ccccc1N=Cc1cc2c(cc1O)OC(N)=C(C#N)C2c1ccccc1 (centres undefined) | 15.4% (active)

SMILES | activation
COC(=O)c1ccc(NC(=O)c2snnc2-c2ccccc2)cc1 | 11.7% (active)
NC(=S)Nc1c(Cl)cccc1Cl | 1.18%
CCOc1ccc(NC(=O)/C(C#N)=C\c2ccc(N3CCCC3)c(C)c2)cc1 | 1.35%
CC[n+]1ccc(/C=C/c2c[nH]c3ccccc23)cc1 | 167% (active)
Oc1[nH]c2ccccc2c1N=Nc1cccc(Cl)c1 | 7.29%
Cc1cc(=O)oc2c3c(cc(OCC(=O)NCc4ccccn4)c12)OC(C)(C)CC3 | 2.15%
Cc1cc(NC(=O)/C(C#N)=C\c2ccc(-c3ccc(SC(F)F)cc3)o2)n(-c2ccccc2)n1 | 359% (active)
O=C(O)C1CCC(CNCc2ccccc2Cl)CC1 (centres undefined) | 10.5%
O=C(CCN1C(=O)/C(=C/c2ccccc2)SC1=S)NNC(=O)c1cccnc1 | 6.78%
Cc1ccccc1-n1nnnc1SCC(C)C | 103% (active)
CCN1/C(=C/c2ccc3cc(C)cc(C)c3[n+]2CC)Sc2cc(C)ccc21 | 14.7% (active)
CC(C)OC(=O)c1c2c(n3ccccc13)C(=O)c1ccccc1C2=O | 9.36%
CC1CC(C)CN(C(=O)Cn2c(-c3nonc3N)nc3ccccc32)C1 (centres undefined) | 4.8%
COc1ccc2c(CC(=O)N[C@@H](Cc3c[nH]c4ccccc34)C(=O)O)cc(=O)oc2c1 | 16.7% (active)
O=C(O)/C=C/C(=O)NCc1csc2ccccc12 | 278% (active)
Cn1nc(-c2ccccc2)c(C(=O)Nc2ccc(C(F)(F)F)cc2)c1Cl | 26.2% (active)
COc1ccc(C2=NN(C(=O)CSc3ncccn3)C(c3ccc(C)cc3)C2)cc1 (centres undefined) | 505% (active)
O=C(Nc1ccccc1)C1CC2CCCC(C1)C2=O (centres undefined) | 8.65%
COc1ccc(N2C(=O)c3cccc4c(N(C)CCO)ccc(c34)C2=O)cc1 | 4.11%
CN(C)c1ccc(/C=C/c2nc3ccccc3c(=O)n2CCO)cc1 | 398% (active)
O=C(COc1ccccc1F)NC1CC1 | 66.3% (active)
O=C(NN=Cc1c(O)ccc2ccccc12)c1ccncc1 | 9.86%
Cc1cccc(NC(=O)CN2C(=O)N/C(=C/c3ccc(C)s3)C2=O)c1 | 12.8% (active)
Brc1ccc(-c2noc(-c3ccccn3)n2)o1 | 5.39%

SMILES | activation
CC(=O)N1C(=O)C(=C2C=C(C)OC(C)=C2)c2ccccc21 | 62.7% (active)
O=C1CCC/C(=N/NC(=O)c2sc3ccccc3c2Cl)C1 | 7.01%
CN1CCCc2cc3c(C(F)(F)F)cc(=O)oc3nc21 | 10.7%
Cc1c(C)c2c(OCC(=O)N3CCC(O)CC3)cc3c(c2oc1=O)CCC(C)(C)O3 | 3.89%
O=c1[nH]c2cc(C(F)(F)F)ccc2n1-c1cc(C(F)(F)F)ccc1O | 8.69%
Cc1nn(Cc2c(F)c(F)c(F)c(F)c2F)c(C)c1NC(=O)c1nn(C)c(C)c1Br | 9.42%
COC(=O)N1CCN(S(=O)(=O)c2ccc(F)cc2)CC1 | 8.33%
CCCCN1C(=O)/C(=C/C=C2\Oc3ccccc3N2CC)SC1=S | 53.5% (active)
CN1C/C(=C\c2ccc(N3CCOCC3)cc2)C(=O)/C(=C/c2ccc(N3CCOCC3)cc2)C1 | 11.8% (active)
Cc1cccc(NC(=O)Cn2cnc3ccc(S(=O)(=O)N4CCC(C)CC4)cc3c2=O)n1 | 8.56%
CC(C)CN1CCC(C(=O)N2CCN(c3ccccc3F)CC2)CC1 | 4.79%
CCOC(=O)C1(Cc2cccc(OC)c2)CCN(Cc2ccon2)CC1 | 12.7% (active)
C#CCOCCOCCOCCNc1nc(N2CCN(C(=O)CCCCCCCCCCNC(=O)[C@@H](CCSC)n3cc(CCO)nn3)CC2)nc(N2CCN(C(=O)CCCCCCCCCCNC(=O)[C@H](CCSC)n3cc(CCO)nn3)CC2)n1 | 3.03%
Cc1cc(C)n(-c2ccc(C(=O)O)cc2)n1 | 16.2% (active)
Cc1sc2nc(COC(=O)c3cccc(S(=O)(=O)N(C)c4ccccc4)c3)[nH]c(=O)c2c1C | 2.91%
O=C(/C=C/c1ccccc1)N/C(=C/c1ccccc1)C(=O)NCCCO | 9.8%
Cc1ccc(CN2CCN(Cc3ccc(-n4cccn4)cc3C)CC2CCO)cc1 (centres undefined) | 108% (active)
CCOC(=O)CN1C(=O)N[C@@H](c2cccc(C(F)(F)F)c2)C(C(=O)OC)=C1C | 1.28%
NS(=O)(=O)c1ccc(NC(=O)COc2ccc(C(=O)c3ccc(F)cc3)cc2)cc1 | 1350% (active)
Cc1ccc(CNC(=O)c2cc(-c3ccccc3)nn2Cc2cc(C)no2)cc1 | 8.67%
Cc1ccc(NC(=O)O/N=C/c2ccc(F)cc2)cc1 | 8.78%
O=[n+]1c2c(n([O-])c3cc(F)c(N4CCCC4)cc31)CCC2 | 92% (active)
